Experiment: Toxicity liver stage against HepG2, at 10uM
Format: cell-based
Design: test concentration 10 uM, cell line HepG2-A16-CD81EGFP
Details: human, HepG2-A16-CD81EGFP cells; read-out: INHIBITION
Outline: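 Uninfected HepG2-A16-CD81EGFP cells, 3 × 10^3 per well, 1536-well, plated on prespotted compound at 10 μM final, parasite-free screening media added to match infected plates; puromycin 10 μM positive, DMSO 0.5% negative; run in parallel with 48 h PbLuc assay at 37 °C, 5% CO2; viability by CellTiter-Glo luminescence, normalized to controls.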

SMILES | cytotoxicity at 10 µM [%]
Cn1cnc2c1C(COCC1CCOCC1)CN(C(=O)c1ccoc1)C2 (configuration not stated) | -7.8
CN(C)S(=O)(=O)N1CC[C@]2(O)CCN(CCc3cccc(F)c3)C[C@@H]2C1 | -3.38
Cc1noc([C@@H]2C[C@H](NS(=O)(=O)Cc3ccccc3)CN2C)n1 | 4.5
CNC(=O)C(C)CN(C)C(=O)Nc1cc(F)cc(Br)c1 (configuration not stated) | 4.25
O=C(c1c2c(N3CCOCC3)ncnc2n2ccccc12)N1CCCC1 | -1.52
Cc1ccc2c(n1)N(CCn1cccn1)CCN(C(=O)NC(C)C)C2 | 13.3
CC(C)n1nc2c(cc1=O)CN(CCOc1ccc(C#N)cc1)CC2 | 14.9
c1csc(C(CNCc2cccc3c2OCO3)N2CCOCC2)c1 (configuration not stated) | -44.4
CCCc1noc(CCCC(=O)N2CCCC(n3ccnc3C)C2)n1 (configuration not stated) | -2.5
O=C(Cc1c(F)cccc1Cl)Nc1cc(N2CCCC2)ncn1 | -2.85
NC(=O)NCC(=O)N1CCC(c2cc(-c3ccccc3Cl)n[nH]2)CC1 | -0.208
N[C@@H]1c2ccccc2C2(CCN(c3ncccc3C(F)(F)F)CC2)[C@H]1O | 0.106
Cc1cnn(CC2CCCN2Cc2nc3ccccc3n2C)c1 (configuration not stated) | -14.5
CC(SCCC(=O)NC(N)=O)c1ccc(F)cc1F (configuration not stated) | 0.936
O=C(C1CCOC1)N1CCC2(CCN(Cc3nccs3)C2)CC1 (configuration not stated) | -74.8
O=C(Nc1cccc(N2CCN(CC3CC3)CC2)c1)C1CCCO1 (configuration not stated) | -1.23
CCN(C)C(=O)c1ccc(N(C)Cc2cc(-c3ccncc3)no2)nc1 | -2.04
Cc1nc2c(c(=O)n1C)CCN(Cc1cc3ccccc3[nH]1)CC2 | -8.42
CCn1cc(CN2CCCN(C3Cc4ccccc4C3)CC2)cn1 | 2.66
c1ccc2c3c([nH]c2c1)C(c1nn[nH]n1)CCC3 (configuration not stated) | -7.23
CC(=O)c1ccc(CN2C[C@@H](CN3CCC(O)CC3)[C@@H](CO)C2)cc1 | 9.99

SMILES | cytotoxicity at 10 µM [%]
CN(C)c1cc2c(nn1)CCN(C(=O)Cc1noc3ccccc13)C2 | -10.7
COc1cc(NC(=O)NC2CCOCC2)ccc1N1CCOC1=O | -4.59
NC(=O)C1CCN(C(=O)NCc2csc(Br)c2)CC1 | -18
CCCC(=O)N1CCC(O)(Cn2c(CC)nc3ccccc3c2=O)CC1 | -2.03
Cn1ncc(C(=O)N2CCOCC2)c1Cl | 8.93
Cc1cc(C)n(-c2ccc(C(=O)NCC(CO)Cc3ccco3)cc2)n1 (configuration not stated) | 3.62
CN(C)Cc1cnc(C2CCN(C(=O)c3cccc(F)c3)C2)[nH]1 (configuration not stated) | 2.54
Cn1ccc(NC(=O)CN2C[C@@H]3CC[C@H]2CN(S(C)(=O)=O)C3)n1 | -14.2
CC(C)CN(C)Cc1c[nH]nc1-c1ccc(F)cc1F | 2.38
CCCn1cnnc1CNC1CSCCSC1 | -7.31
COCC(=O)Nc1ccc(N2CCC(OC)CC2)c(C(F)(F)F)c1 | -0.0399
COc1cc(C)nc(N2CCN(C(=O)CCn3cc(C)cn3)CC2)n1 | -3.56
O=C1C(N2CCOC3(CCCC3)C2)CCN1C1CC1 (configuration not stated) | 9.4
CCN1CCOC(CNCc2cnc(N(CC)CC)s2)C1 (configuration not stated) | 0.598
CSCc1cccc(S(=O)(=O)N2CCC(C)CC2)c1 | 13.1
COc1cccc(CNC(=O)C(C)n2ccnc2C(C)C)c1OC (configuration not stated) | -1.68
CN(C)C(=O)N1CCCn2nc(CNC(=O)CCc3cccs3)cc2C1 | -5.04
Cc1ccsc1C(O)CNS(=O)(=O)Cc1ccc(F)cc1 (configuration not stated) | -4.38
CCC[C@@H]1CN(C(=O)c2ccccc2C(C)=O)C[C@H]1N(C)C | -0.254
CCC(c1nc(C(C)C)nn1-c1ccncc1C)n1cccn1 (configuration not stated) | -13.9
COC(=O)c1cccc(-c2nc(CC3CCN(C)CC3)no2)c1 | -1.6

SMILES | cytotoxicity at 10 µM [%]
Cc1cccc(COC[C@H]2CC[C@H]3[C@H](CCN3Cc3ccco3)O2)n1 | -172
COc1ccc2cc(NC(=O)CCNc3ncccn3)cnc2c1 | -43
O=c1[nH]nc(SCC2CCCCO2)n1C1CC1 (configuration not stated) | 2.14
O=C(Cn1cnc2ccccc2c1=O)Nc1cc(C2CC2)n[nH]1 | 49.4
CCCN(CCC)S(=O)(=O)NC(C)C(=O)N(C)C (configuration not stated) | -0.237
COCC(=O)N1C[C@H]2CNC[C@@]2(C(=O)NCc2cccc3[nH]ccc23)C1 | 6.65
COc1ccc2c(ccn2CCC(=O)O)c1 | 15.4
O=C1CC(c2ccncc2)C2(CCN(CCO)CC2)N1 (configuration not stated) | -3.4
CC(C)Oc1ccc(C(=O)NCc2ccnc(N3CCCC3)c2)cn1 | 47.3
CCN1C(=O)CCCC12CCCN(C(=O)c1ccoc1C)C2 (configuration not stated) | -11.8
Cc1ccc(C2COCCN2C(=O)c2ccc(F)c(F)c2)o1 (configuration not stated) | 4.96
CCS(=O)(=O)N1Cc2c(Cn3ccnc3)nn(C(C)C)c2C1 | 11.5
COCCN(Cc1sccc1C)Cc1nccn1CCOC | 2.33
c1cc(-c2n[nH]c(CNc3nnc(C4CC4)o3)n2)ccn1 | -2.59
O=C(O)CCNC(=O)Cc1csc(-c2cccc(Cl)c2)n1 | 8.32
O=C(c1cc(COc2ccc3c(c2)OCO3)[nH]n1)N1CCCC1 | -0.526
CCc1cc(=O)[nH]c(NC2CCN(S(=O)(=O)c3ccccc3)CC2)n1 | -5.49
CC(C)Cc1noc(CNc2ccccc2CC(=O)N(C)C)n1 | 0.489
Cc1nsc(NC(=O)NC2CCOCC2)n1 | -10.1
Cc1nn(C)c(N(C)C)c1CNC(C)COc1ccc(F)cc1F (configuration not stated) | -9.78
CCCS(=O)(=O)N1C[C@H](N(C)Cc2ccco2)[C@@H]2OCCC[C@@H]21 | -78.4

SMILES | cytotoxicity at 10 µM [%]
CCN1C(=O)C(c2ccccc2)CC12CCN(CCO)CC2 (configuration not stated) | 1.26
Cc1cc(F)ccc1N1CCCC(NC(=O)CCc2ccncc2)C1 (configuration not stated) | 8.72
CCC(C)NC(=O)c1ccc(-c2ccco2)[nH]c1=O (configuration not stated) | -5.05
CC(C)(C)C(=O)N1C[C@@H]2COC[C@]2(c2nnc(C3CC3)o2)C1 | -2.47
CC(C)(C#N)CCCS(=O)(=O)c1nccn1-c1cccc(F)c1 | -1.12
CN(C)C(=O)CN1C[C@H]2CC[C@@H](C1)N(Cc1ccc(Cl)cc1Cl)C2 | -10.2
CC(NC(=O)c1cccnc1N(C)C)c1ccccc1Cl (configuration not stated) | -4.97
O=C1CCC2(CCN(c3ncc(F)cn3)CC2)N1CCN1CCCC1 | 10.5
O=C(NCc1ccccn1)[C@@H]1CC[C@@H]2[C@@H](CCN2c2ncc(F)cn2)O1 | -74.8
Cc1cccc(CN2CCc3ncnc(N4CCOCC4)c3CC2)n1 | -4.95
COCC1COCCC12CCN(C(=O)Cc1cccc(OC)c1)CC2 (configuration not stated) | -2.56
O=C1CC(c2ccsc2)c2snc(C(=O)O)c2N1 (configuration not stated) | -0.772
CCN(Cc1ccco1)C(=O)NCC(C)N1CCc2sccc2C1 (configuration not stated) | 9.08
CC(C)(C)NS(=O)(=O)c1ccc(NC(=O)C2CC2)cc1 | -6.73
CN(C)c1nc(N)nc(CSCCC(=O)Nc2ccc(F)cc2)n1 | -1.33
CN(Cc1cn(CC2CCNCC2)nn1)CC1CCCCO1 (configuration not stated) | -1.9
Cc1ccc(S(N)(=O)=O)cc1C(=O)NC1CCCC1 | 1.86
CCC(C)(NCc1nc(C)c(C)o1)c1nccs1 (configuration not stated) | -2.05
CCn1ncc2c1CCCC2NCc1ccc2c(c1)OCCO2 (configuration not stated) | -9.12

From ChEMBL document CHEMBL4513216, “Probing the Open Global Health Chemical Diversity Library for Multistage-Active Starting Points for Next-Generation Antimalarials” (ACS Infect Dis, 2020)
